From ChEMBL document CHEMBL1152279 (J Med Chem, 2008)
One block for each compound: values may come before it.

Key:
[1] = Dissociation constant, pKa of the compound; assay type: physicochemical
[2] = molecular target: Histamine H2 receptor (Cavia porcellus) (UniProt P47747); assay: Antagonist activity at histamine H2 receptor in guinea pig spontaneously beating right atrium assessed as positive chronotropic activity at 58 uM relative to histamine; assay type: functional, tissue-based; conditions: Cardiac atrium
[3] = molecular target: Histamine H2 receptor (Cavia porcellus) (UniProt P47747); assay: Antagonist activity at histamine H2 receptor in guinea pig spontaneously beating right atrium assessed as histamine Emax at 58 uM; assay type: functional, tissue-based; conditions: Cardiac atrium
[4] = molecular target: Histamine H1 receptor (Homo sapiens) (UniProt P35367); assay: Antagonist activity at histamine H1 receptor in human U373 MG cells assessed as inhibition of histamine-induced intracellular calcium level preincubated for 15 mins prior to histamine challenge; assay type: functional, cell-based; conditions: U-373MG ATCC
Summary of the method: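 U373-MG human cells expressing H1R, calcium assay. […] KB was derived from IC50 by the Cheng-Prusoff equation. Values are the mean of two experiments.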

Histamine H2 receptor = Histamine H2 receptor (Cavia porcellus, UniProt P47747); assay: Antagonist activity at histamine H2 receptor in guinea pig spontaneously beating right atrium assessed as inhibition of histamine-induced positive chronotropic activity; assay type: functional, tissue-based, Cardiac atrium
Histamine H2 receptor, sequence (P47747 whole entry): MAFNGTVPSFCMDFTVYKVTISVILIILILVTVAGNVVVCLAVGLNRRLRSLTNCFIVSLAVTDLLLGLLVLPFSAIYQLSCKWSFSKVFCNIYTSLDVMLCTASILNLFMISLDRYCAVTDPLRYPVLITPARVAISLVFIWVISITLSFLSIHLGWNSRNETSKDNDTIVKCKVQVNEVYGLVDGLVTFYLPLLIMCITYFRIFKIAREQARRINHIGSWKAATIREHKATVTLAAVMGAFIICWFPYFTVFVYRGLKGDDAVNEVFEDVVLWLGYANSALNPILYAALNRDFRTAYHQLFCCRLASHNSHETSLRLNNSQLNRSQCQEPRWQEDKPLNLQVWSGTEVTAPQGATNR

Histamine H2 receptor (Cavia porcellus), sequence (P47747 whole entry): as above
Histamine H1 receptor (Homo sapiens), sequence (P35367 whole entry): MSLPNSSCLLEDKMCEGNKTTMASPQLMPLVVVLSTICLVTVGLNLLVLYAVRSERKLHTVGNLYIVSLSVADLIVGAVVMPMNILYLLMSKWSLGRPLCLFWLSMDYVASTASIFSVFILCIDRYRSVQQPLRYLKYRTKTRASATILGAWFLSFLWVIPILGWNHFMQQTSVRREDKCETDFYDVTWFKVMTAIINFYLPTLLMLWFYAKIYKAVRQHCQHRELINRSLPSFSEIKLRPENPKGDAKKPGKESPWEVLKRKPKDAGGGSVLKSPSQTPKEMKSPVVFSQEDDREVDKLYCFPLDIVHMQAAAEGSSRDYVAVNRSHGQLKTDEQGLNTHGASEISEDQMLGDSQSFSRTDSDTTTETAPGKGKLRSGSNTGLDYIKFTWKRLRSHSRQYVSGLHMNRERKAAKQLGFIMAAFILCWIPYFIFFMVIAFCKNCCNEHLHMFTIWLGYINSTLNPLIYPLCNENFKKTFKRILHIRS

pKa [1]: 12.5
Structure (SMILES): N=C(N)N [GUANIDINE]

pKa [1]: 7.6
Structure (SMILES): CC(=O)NC(=N)N

Emax [2]: 7% | Emax [3]: 45% | Kb [4]: 9.3 µM
Structure (SMILES): CC(CCNC(=N)NC(=O)CCc1c[nH]cn1)c1ccccc1 (stereo unspecified)

pA2 (Histamine H2 receptor): 5.19
Structure (SMILES): CC(CCN=C(N)NC(=O)CCc1cnc[nH]1)c1ccccc1 (stereo unspecified)
